Assay: Toxicity liver stage against HepG2, at 10uM
Format: cell-based
Set-up: test concentration 10 uM, cell line HepG2-A16-CD81EGFP
Settings: human, HepG2-A16-CD81EGFP cells; read-out: INHIBITION
Procedure, shortened: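 Uninfected HepG2-A16-CD81EGFP cells, 3 × 10^3 per well, 1536-well, plated on prespotted compound at 10 μM final, parasite-free screening media added to match infected plates; puromycin 10 μM positive, DMSO 0.5% negative; run in parallel with 48 h PbLuc assay at 37 °C, 5% CO2; viability by CellTiter-Glo luminescence, normalized to controls.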

**Q.** For Cc1ccc(CNC2(Cc3cc(-c4ccccn4)on3)COC2)o1, which cytotoxicity at 10 µM is on record?
**A.** 8.91%

**Q.** Which cytotoxicity at 10 µM does the source give for C[C@@H](O)CNC(=O)c1nc(Cc2c(Cl)cccc2Cl)no1 here?
**A.** 0.483%

**Q.** For Cn1cc(C(=O)NCC(Cc2cccc(F)c2)N2CCCCC2=O)nn1 (stereo unspecified), which cytotoxicity at 10 µM is on record?
**A.** -1.13%

**Q.** With CC(=O)N1CCCC1c1nc(C)no1 (stereo unspecified) as the compound, how does the cytotoxicity at 10 µM read?
**A.** -14.8%

**Q.** With COCC(=O)N1CCCC1c1nccnc1Nc1ncccn1 (stereo unspecified) as the compound, how does the cytotoxicity at 10 µM read?
**A.** -2.69%

**Q.** For CC(=O)NCCNC(=O)Nc1ccc(Br)cc1C(C)C, which cytotoxicity at 10 µM is on record?
**A.** 6.54%

**Q.** For O=C(CN(Cc1cccs1)C1CCS(=O)(=O)C1)NC1CCCCC1 (stereo unspecified), which cytotoxicity at 10 µM is on record?
**A.** -7.53%

**Q.** Which cytotoxicity at 10 µM does the source give for Cn1cnnc1C1CCCN(c2nc3ccccc3o2)C1 (stereo unspecified) here?
**A.** -17.4%

**Q.** For CC(C)c1ccc(S(=O)(=O)NC2CCN(CC(F)(F)F)C2)cc1 (stereo unspecified), which cytotoxicity at 10 µM is on record?
**A.** 9.19%

**Q.** Which cytotoxicity at 10 µM does the source give for CCN(Cc1ccoc1)C(=O)Nc1ccccc1CN(C)C(C)=O here?
**A.** 4.55%

**Q.** With CCc1nc(CNc2ccc(C(=O)NCc3ccco3)cc2C)no1 as the compound, how does the cytotoxicity at 10 µM read?
**A.** 2.4%

**Q.** For COC(=O)C(O)C1CCN(Cc2cccc(-n3cccn3)c2)CC1 (stereo unspecified), which cytotoxicity at 10 µM is on record?
**A.** -16.5%

**Q.** For Cc1cccc(N(CCC(N)=O)CC(=O)Nc2ccccc2)c1, which cytotoxicity at 10 µM is on record?
**A.** -9.5%

**Q.** For Cc1ccccc1C(C)(C)CNC(=O)CN(C)c1cnccn1, which cytotoxicity at 10 µM is on record?
**A.** -2.21%

**Q.** Which cytotoxicity at 10 µM does the source give for COCC1CN(C(=O)Nc2ccc(Cl)cc2Cl)CCO1 (stereo unspecified) here?
**A.** 4.26%

**Q.** With CCc1nsc(NC2CCCn3nc(COC)nc32)n1 (stereo unspecified) as the compound, how does the cytotoxicity at 10 µM read?
**A.** 14.1%

**Q.** Which cytotoxicity at 10 µM does the source give for Cn1ccnc1CNC(=O)N1CCCC(Cc2nccn2C)C1 (stereo unspecified) here?
**A.** 2.63%

**Q.** For CCC(=O)N1CCN(C(=O)c2ccc(OC)o2)[C@H]2CS(=O)(=O)C[C@H]21, which cytotoxicity at 10 µM is on record?
**A.** 0.224%

**Q.** With COCc1noc(CCNC(=O)c2cc(C)c(C)[nH]c2=O)n1 as the compound, how does the cytotoxicity at 10 µM read?
**A.** -4.71%

**Q.** Which cytotoxicity at 10 µM does the source give for Cc1cccc(C(C(=O)N2CC(Oc3ccccc3F)C2)N(C)C)c1 (stereo unspecified) here?
**A.** -0.572%

**Q.** For CCN(CC)C(=O)[C@@H]1C[C@@H](NC(=O)c2ccoc2)CN1C, which cytotoxicity at 10 µM is on record?
**A.** 2.37%

**Q.** For Cc1ccc(CCNc2nccc(-c3cc(C(=O)O)ccn3)n2)o1, which cytotoxicity at 10 µM is on record?
**A.** -2.86%

**Q.** For COc1ncc(CN2CCC3(CCCN(CC4CCCCC4)C3)C2)cn1 (stereo unspecified), which cytotoxicity at 10 µM is on record?
**A.** -6.8%

**Q.** For CN(C)S(=O)(=O)N1CC[C@]2(O)CCN(c3ncccn3)C[C@@H]2C1, which cytotoxicity at 10 µM is on record?
**A.** 5.74%

**Q.** With CCn1cc(CN(C)C(=O)c2cccc(CCC(C)(C)O)c2)cn1 as the compound, how does the cytotoxicity at 10 µM read?
**A.** -0.0444%

**Q.** With O=C(CCc1c[nH]cn1)N1CC[C@@H](c2ccc3ccccc3c2)[C@H](O)C1 as the compound, how does the cytotoxicity at 10 µM read?
**A.** -4.04%

**Q.** For CC(C(=O)N1CCCC1)N1CCC(c2nccn2CC2CCC2)CC1 (stereo unspecified), which cytotoxicity at 10 µM is on record?
**A.** -1.96%

**Q.** For Cn1nccc1CNC(=O)CCn1nc(C(F)(F)F)c(Cl)c1C1CC1, which cytotoxicity at 10 µM is on record?
**A.** -3.33%

**Q.** For O=C(CN1CCCC1c1noc(C2CC2)n1)N1CCc2ccccc21 (stereo unspecified), which cytotoxicity at 10 µM is on record?
**A.** -5.86%

**Q.** For Cc1nn(C)c(N2CCOCC2)c1CNC1CCc2ccccc21 (stereo unspecified), which cytotoxicity at 10 µM is on record?
**A.** -0.704%

**Q.** With CN(C)c1ccc(C(=O)N2CCN(CC(O)C(C)(C)C)CC2)nn1 (stereo unspecified) as the compound, how does the cytotoxicity at 10 µM read?
**A.** -19.2%

**Q.** With Cc1cc(CN2CCOC(CNc3cccnn3)C2)no1 (stereo unspecified) as the compound, how does the cytotoxicity at 10 µM read?
**A.** -18.4%

**Q.** With CN(Cc1ccc(N2CCOCC2)cc1)C(=O)Cn1cccnc1=O as the compound, how does the cytotoxicity at 10 µM read?
**A.** -18.4%

**Q.** Which cytotoxicity at 10 µM does the source give for COC(=O)CC(NC(=O)c1ccc(OC)cc1OC)c1cccs1 (stereo unspecified) here?
**A.** -0.554%

**Q.** With Cc1cnn(CCNCc2ccc(OCc3ccncc3)cc2)c1 as the compound, how does the cytotoxicity at 10 µM read?
**A.** -2.99%

**Q.** Which cytotoxicity at 10 µM does the source give for Cc1cnn(CC2CCCCN2C(=O)Cc2c(C)nn(C)c2C)c1 (stereo unspecified) here?
**A.** -13%

**Q.** Which cytotoxicity at 10 µM does the source give for Cn1ccnc1CN1CCOC(Cn2cccn2)C1 (stereo unspecified) here?
**A.** -6.07%

**Q.** For CC1CCCCN1CCNC(=O)c1ccn(-c2ccccc2)n1 (stereo unspecified), which cytotoxicity at 10 µM is on record?
**A.** -15.2%

**Q.** For Cc1cnc(C(=O)N2CCCC(n3nc(C)nc3C)C2)cn1 (stereo unspecified), which cytotoxicity at 10 µM is on record?
**A.** -12%

**Q.** For CNC(=O)c1ccc(CN(C(=O)c2scnc2C)C2CC2)cc1, which cytotoxicity at 10 µM is on record?
**A.** -3.09%

**Q.** With Cc1ccc(Cl)cc1N1CCC(CNC(=O)CC(F)(F)F)C1 (stereo unspecified) as the compound, how does the cytotoxicity at 10 µM read?
**A.** -9.7%

**Q.** Which cytotoxicity at 10 µM does the source give for Cc1noc(CCCC(=O)NC(C)c2cn(-c3ccccc3)nn2)n1 (stereo unspecified) here?
**A.** -8.18%

**Q.** For Fc1ccc(-c2cnc(CN3CCCC3Cn3cccn3)o2)cc1 (stereo unspecified), which cytotoxicity at 10 µM is on record?
**A.** -7.52%

**Q.** For Cc1cc(C)n(C2CN(CC(O)c3ccc(F)cc3)C2)n1 (stereo unspecified), which cytotoxicity at 10 µM is on record?
**A.** -13%

**Q.** Which cytotoxicity at 10 µM does the source give for Cc1cc(C(=O)NCCn2nc3ccccn3c2=O)[nH]n1 here?
**A.** -4.92%

**Q.** Which cytotoxicity at 10 µM does the source give for COCC1c2c(cnn2CC2CC2)CCN1Cc1nccs1 (stereo unspecified) here?
**A.** -1.21%

— ChEMBL document CHEMBL4513216, “Probing the Open Global Health Chemical Diversity Library for Multistage-Active Starting Points for Next-Generation Antimalarials” (ACS Infect Dis, 2020)
